Experimental data gathered from unrelated publications.
Target: Phosphatidylinositol 4-phosphate 5-kinase type-1 alpha (PIP5K1A, Homo sapiens, UniProt Q99755)

| Compound | test | setting | remaining binding [%] |
| --- | --- | --- | --- |
| Cc1cc(NC(=O)c2cccc(S(F)(F)(F)(F)F)c2)cc(-n2ccn3nc(-c4cccnc4)cc23)c1 | cell-free assay, competition with immobilised ligand | 1 µM | 100 |
| C[C@@H]1CCN(c2nccc(-c3cnn4ncccc34)n2)C1 | binding | 1 µM | 52 |
| O=C(c1ccc(Nc2ncc(Cl)c(-c3cc4ccccc4s3)n2)cc1)N1CCC(N2CCCC2)CC1 | binding, competition with immobilised ligand | 1 µM | 2.2 |
| CN(C(=O)c1ccccc1)c1cc(N(C)c2ccc3c(c2)CCc2ccc(C(=O)NCCN4CCOCC4)cc2C3=O)ccc1F | cell-free assay, competition with immobilised ligand | 1 µM | 100 |
| CC1CCCN1c1nccc(-c2cnn3ncccc23)n1 (stereo not shown) | binding | 1 µM | 100 |
| Cc1cnc(Nc2ccc(C(=O)N3CCC(N4CCCC4)CC3)cc2)nc1-c1cc2ccccc2s1 | binding, competition with immobilised ligand | 1 µM | 1.5 |
| CN(CCCC(F)(F)F)c1nccc(-c2cnn3ncccc23)n1 | binding | 1 µM | 100 |
| c1cncc(-c2cccc(Nc3nccc(NC4CCCCC4)n3)c2)c1 | binding, competition with immobilised ligand | 10 µM | 71 |
| Cc1nc(NC(=O)N2CCC[C@H]2C(N)=O)sc1-c1ccnc(C(C)(C)C(F)(F)F)c1 | binding, competition with immobilised ligand | 10 µM | 59 |
| Cc1cc(C)c(-n2ccn3nc(-c4cccnc4)cc23)cc1NC(=O)c1cc(C#N)cc(S(F)(F)(F)(F)F)c1 | cell-free assay, competition with immobilised ligand | 0.1 µM | 95 |
| c1cnn2ncc(-c3ccnc(N4CCC45COC5)n3)c2c1 | binding | 1 µM | 100 |
| O=C(c1ccc(Nc2ncc(Cl)c(-c3ccc(Cl)s3)n2)cc1)N1CCC(N2CCCC2)CC1 | binding, competition with immobilised ligand | 1 µM | 3 |
| COc1ccc2cc(OCC3(C(=O)O)CN(C(=O)c4ccc(F)cc4)C3)ccc2c1 | cell-free assay, competition with immobilised ligand | 1 µM | 100 |
| COc1cnc(Nc2cccc(S(N)(=O)=O)c2)nc1N1CCN(c2ccccc2)CC1 | binding, competition with immobilised ligand | 1 µM | 93 |
| CC(=O)c1c(NS(C)(=O)=O)c2cc(-c3ccc(Cl)cc3)c(-c3ccc(Cl)cc3Cl)nc2n(C)c1=O | cell-free assay, competition with immobilised ligand | 1 µM | 97 |
| F[C@@H]1CCN(c2nccc(-c3cnn4ncccc34)n2)C1 | binding | 1 µM | 100 |
| COc1ncc2cc3ccccc3nc2c1C#N | cell-free assay, competition with immobilised ligand | 5 µM | 100 |
| O=C(NCC1CCOCC1)c1n[nH]cc1NC(=O)c1c(F)cccc1F | binding, competition with immobilised ligand | 1 µM | 100 |
| CN(c1nccc(-c2cnn3ncccc23)n1)C1CC1 | binding | 1 µM | 100 |
| O=C(Nc1ccc(Oc2ccc(F)cc2)cc1)N1CCc2ncccc2[C@H]1c1ccc(F)cc1 | cell-free assay, competition with immobilised ligand | 1 µM | 95 |
| CN(C)c1nccc(-c2cnc3ncccn23)n1 | binding | 1 µM | 72 |
| CCCOc1ccc([C@@H]2[C@@H](C(=O)O)[C@H](c3ccc4c(c3)OCO4)CN2CC(=O)Nc2c(CC)cccc2CC)cc1 | cell-free assay, competition with immobilised ligand | 1 µM | 90 |
